# Experiments:
# VHR [1] = target: T1, VHR (Homo sapiens, UniProt P51452); assay: Michaelis–Menten kinetic assay of VHR with OMFP; assay type: biochemical; conditions: read-out: Michaelis–Menten constant (Km); OMFP as substrate of VHR
# Outline: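 Full-length human His8-VHR expressed in E. coli, fixed at 2.5 nM, with OMFP titrated. Enzyme preincubated 20 min at room temperature, then substrate added. Fluorescence (ex 485/em 535 nm) read kinetically for 10 min. Initial velocities were background-corrected against no-enzyme wells and fitted to the Michaelis–Menten equation.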
# VHR [2] = target: T1, VHR; assay: VHR dose–response inhibition assay with OMFP substrate; assay type: biochemical
# Outline: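 Ten-point curves, 100 μM to 5 nM final, in triplicate, with DMSO vehicle. Human His8-VHR (2.5 nM final) in pH 6 Bis-tris buffer with DTT and Tween-20 was preincubated with compound 20 min at room temperature. Reaction started with OMFP (6 μM final) and read at ex 485/em 535 nm for 10 min. Slopes were normalized to no-enzyme and vehicle controls and fitted to a four-parameter variable-slope model.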
# VHR [3] = target: T1, VHR; assay: Isothermal titration calorimetry; assay type: binding; conditions: dissociation constant (KD), ITC; mean of two independent experiments ± SEM
# Outline: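 Run at 25 °C on full-length human VHR (His8-tagged, E. coli-expressed, Ni-NTA purified). Protein was 60–285 μM in PBS with 5% DMSO in the cell. Test compound (0.3–5 mM in the same buffer) was added as 20 injections of 6 μL. Baseline came from compound injected into buffer alone. KD was the mean of two independent runs.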
# T1 sequence (P51452 whole entry): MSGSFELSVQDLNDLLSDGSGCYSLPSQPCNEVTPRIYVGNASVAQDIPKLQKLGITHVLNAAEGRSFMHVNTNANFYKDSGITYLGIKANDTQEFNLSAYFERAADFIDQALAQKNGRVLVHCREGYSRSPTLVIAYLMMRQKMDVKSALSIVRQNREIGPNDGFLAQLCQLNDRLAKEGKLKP
Km (VHR [1]),IC50 (VHR [2]),Kd (VHR [3]),Structure (SMILES)
5.4 µM,–,–,"COc1ccc2c(c1)Oc1cc(OP(=O)(O)O)ccc1C21OC(=O)c2ccccc21 (stereo not drawn) [OMFP, 3-O-methylfluorescein phosphate]"
–,4.1 ± 1.8 µM,7.6 ± 0.2 µM,"O=P(O)(O)C(F)(F)c1cccc(-c2cccc(-c3cscn3)c2)c1 [SBP-4929, (Difluoro(3′-(thiazol-4-yl)-[1,1′-biphenyl]-3-yl)methyl)phosphonic Acid]"

# Reference: paper PMC11822521 (ACS Omega, 2025)
